Source: ChEMBL document CHEMBL1135185, “Synthesis and PTP1B inhibition of 1,2-naphthoquinone derivatives as potent anti-diabetic agents” (Bioorg Med Chem Lett, 2002)
Values belong to the compound of their own block, whether it stands above or below them.

How the values were obtained:
[1] = biological target: T1, Tyrosine-protein phosphatase non-receptor type 1 (Homo sapiens, UniProt P18031); assay: In vitro inhibitory activity against recombinant human protein-tyrosine phosphatase 1B (PTP1B) using fluorescein diphosphate (FDP) as a substrate; Not active
T1 sequence (P18031 whole entry): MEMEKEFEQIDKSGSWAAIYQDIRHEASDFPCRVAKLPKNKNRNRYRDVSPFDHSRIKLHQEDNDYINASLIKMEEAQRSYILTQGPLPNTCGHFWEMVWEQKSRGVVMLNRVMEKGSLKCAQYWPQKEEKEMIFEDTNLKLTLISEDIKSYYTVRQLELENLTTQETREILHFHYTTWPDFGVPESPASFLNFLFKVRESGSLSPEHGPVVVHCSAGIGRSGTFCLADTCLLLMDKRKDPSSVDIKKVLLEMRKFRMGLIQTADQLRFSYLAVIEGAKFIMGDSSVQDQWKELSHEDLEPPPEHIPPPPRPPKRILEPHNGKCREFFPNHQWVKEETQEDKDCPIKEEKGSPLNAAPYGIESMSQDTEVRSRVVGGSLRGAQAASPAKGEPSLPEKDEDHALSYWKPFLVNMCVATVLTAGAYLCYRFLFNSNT
In short: (§1)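 Recombinant human PTP1B enzyme, fluorescein diphosphate (FDP) as substrate. Enzyme activity was followed by fluorescence measurement. IC50 values were obtained by direct regression curve analysis.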

[2] = biological target: T1, Tyrosine-protein phosphatase non-receptor type 1; assay: Inhibition of human Protein-tyrosine phosphatase 1B (PTP1B) using fluorescein diphosphate (FDP); in short: as §1
[3] = biological target: T1, Tyrosine-protein phosphatase non-receptor type 1; assay: In vitro inhibitory activity against recombinant human protein-tyrosine phosphatase 1B (PTP1B) using fluorescein diphosphate (FDP) as a substrate; in short: as §1
[4] = biological target: T2, Receptor-type tyrosine-protein phosphatase C (Homo sapiens, UniProt P08575); assay: In vitro inhibitory activity against recombinant human CD45 using fluorescein diphosphate (FDP) as a substrate
T2 sequence (P08575 whole entry): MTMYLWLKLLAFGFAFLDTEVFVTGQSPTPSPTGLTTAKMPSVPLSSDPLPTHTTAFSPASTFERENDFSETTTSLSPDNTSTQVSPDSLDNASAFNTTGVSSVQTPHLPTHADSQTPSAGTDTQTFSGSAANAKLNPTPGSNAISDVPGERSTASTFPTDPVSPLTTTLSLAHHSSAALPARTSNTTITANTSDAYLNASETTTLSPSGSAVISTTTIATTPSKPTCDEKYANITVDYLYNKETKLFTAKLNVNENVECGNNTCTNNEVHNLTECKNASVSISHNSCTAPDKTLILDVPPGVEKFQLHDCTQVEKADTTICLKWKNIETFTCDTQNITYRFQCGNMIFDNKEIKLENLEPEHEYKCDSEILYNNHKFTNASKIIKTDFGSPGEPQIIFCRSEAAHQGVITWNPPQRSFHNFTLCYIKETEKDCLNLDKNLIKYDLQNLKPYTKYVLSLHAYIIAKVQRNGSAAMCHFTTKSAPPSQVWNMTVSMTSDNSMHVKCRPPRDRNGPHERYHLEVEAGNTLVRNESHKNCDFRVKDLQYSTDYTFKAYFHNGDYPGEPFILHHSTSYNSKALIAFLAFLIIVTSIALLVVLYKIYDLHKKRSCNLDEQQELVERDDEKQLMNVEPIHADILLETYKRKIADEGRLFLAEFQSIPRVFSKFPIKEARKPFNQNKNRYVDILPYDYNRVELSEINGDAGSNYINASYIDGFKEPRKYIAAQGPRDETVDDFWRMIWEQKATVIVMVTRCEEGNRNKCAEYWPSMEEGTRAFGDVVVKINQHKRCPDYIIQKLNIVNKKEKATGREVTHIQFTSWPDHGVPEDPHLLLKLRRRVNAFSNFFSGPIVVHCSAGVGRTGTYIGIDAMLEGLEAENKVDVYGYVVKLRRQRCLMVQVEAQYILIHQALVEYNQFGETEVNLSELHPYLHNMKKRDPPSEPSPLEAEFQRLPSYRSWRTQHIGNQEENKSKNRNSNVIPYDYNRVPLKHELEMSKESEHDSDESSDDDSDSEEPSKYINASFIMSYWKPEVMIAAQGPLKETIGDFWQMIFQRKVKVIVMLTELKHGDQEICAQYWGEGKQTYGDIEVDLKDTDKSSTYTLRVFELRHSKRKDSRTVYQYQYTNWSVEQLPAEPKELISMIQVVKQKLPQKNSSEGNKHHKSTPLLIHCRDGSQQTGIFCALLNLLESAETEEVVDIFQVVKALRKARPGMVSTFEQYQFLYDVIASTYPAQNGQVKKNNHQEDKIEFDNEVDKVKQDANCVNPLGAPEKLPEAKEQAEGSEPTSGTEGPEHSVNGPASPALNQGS

[5] = biological target: T3, M-phase inducer phosphatase 2 (Homo sapiens, UniProt P30305); assay: In vitro inhibitory activity against recombinant human Cdc25B using fluorescein diphosphate (FDP) as a substrate
T3 sequence (P30305 whole entry): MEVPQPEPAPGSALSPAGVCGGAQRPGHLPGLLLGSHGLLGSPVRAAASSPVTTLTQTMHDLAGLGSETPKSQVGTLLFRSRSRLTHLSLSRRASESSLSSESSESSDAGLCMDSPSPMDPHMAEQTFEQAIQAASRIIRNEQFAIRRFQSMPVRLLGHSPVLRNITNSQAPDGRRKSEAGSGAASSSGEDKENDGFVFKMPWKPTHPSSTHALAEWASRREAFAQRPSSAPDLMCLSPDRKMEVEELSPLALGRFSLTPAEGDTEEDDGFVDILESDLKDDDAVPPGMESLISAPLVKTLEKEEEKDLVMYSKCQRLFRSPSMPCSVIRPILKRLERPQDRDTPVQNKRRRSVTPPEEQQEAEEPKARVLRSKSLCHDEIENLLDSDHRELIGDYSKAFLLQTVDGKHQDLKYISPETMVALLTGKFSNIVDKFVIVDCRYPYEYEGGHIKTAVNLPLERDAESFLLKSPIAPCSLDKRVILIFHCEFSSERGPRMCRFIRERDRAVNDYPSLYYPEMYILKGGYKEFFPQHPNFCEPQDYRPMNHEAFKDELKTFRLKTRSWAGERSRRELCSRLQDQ

[6] = In vitro inhibitory activity against recombinant human PPI using fluorescein diphosphate (FDP) as a substrate
[7] = In vitro inhibitory activity against recombinant […] Yop using fluorescein diphosphate (FDP) as a substrate
[8] = biological target: Receptor-type tyrosine-protein phosphatase F (Homo sapiens, UniProt P10586); assay: In vitro inhibitory activity against recombinant human LAR using fluorescein diphosphate (FDP) as a substrate
Chain of Receptor-type tyrosine-protein phosphatase F (P10586 whole entry): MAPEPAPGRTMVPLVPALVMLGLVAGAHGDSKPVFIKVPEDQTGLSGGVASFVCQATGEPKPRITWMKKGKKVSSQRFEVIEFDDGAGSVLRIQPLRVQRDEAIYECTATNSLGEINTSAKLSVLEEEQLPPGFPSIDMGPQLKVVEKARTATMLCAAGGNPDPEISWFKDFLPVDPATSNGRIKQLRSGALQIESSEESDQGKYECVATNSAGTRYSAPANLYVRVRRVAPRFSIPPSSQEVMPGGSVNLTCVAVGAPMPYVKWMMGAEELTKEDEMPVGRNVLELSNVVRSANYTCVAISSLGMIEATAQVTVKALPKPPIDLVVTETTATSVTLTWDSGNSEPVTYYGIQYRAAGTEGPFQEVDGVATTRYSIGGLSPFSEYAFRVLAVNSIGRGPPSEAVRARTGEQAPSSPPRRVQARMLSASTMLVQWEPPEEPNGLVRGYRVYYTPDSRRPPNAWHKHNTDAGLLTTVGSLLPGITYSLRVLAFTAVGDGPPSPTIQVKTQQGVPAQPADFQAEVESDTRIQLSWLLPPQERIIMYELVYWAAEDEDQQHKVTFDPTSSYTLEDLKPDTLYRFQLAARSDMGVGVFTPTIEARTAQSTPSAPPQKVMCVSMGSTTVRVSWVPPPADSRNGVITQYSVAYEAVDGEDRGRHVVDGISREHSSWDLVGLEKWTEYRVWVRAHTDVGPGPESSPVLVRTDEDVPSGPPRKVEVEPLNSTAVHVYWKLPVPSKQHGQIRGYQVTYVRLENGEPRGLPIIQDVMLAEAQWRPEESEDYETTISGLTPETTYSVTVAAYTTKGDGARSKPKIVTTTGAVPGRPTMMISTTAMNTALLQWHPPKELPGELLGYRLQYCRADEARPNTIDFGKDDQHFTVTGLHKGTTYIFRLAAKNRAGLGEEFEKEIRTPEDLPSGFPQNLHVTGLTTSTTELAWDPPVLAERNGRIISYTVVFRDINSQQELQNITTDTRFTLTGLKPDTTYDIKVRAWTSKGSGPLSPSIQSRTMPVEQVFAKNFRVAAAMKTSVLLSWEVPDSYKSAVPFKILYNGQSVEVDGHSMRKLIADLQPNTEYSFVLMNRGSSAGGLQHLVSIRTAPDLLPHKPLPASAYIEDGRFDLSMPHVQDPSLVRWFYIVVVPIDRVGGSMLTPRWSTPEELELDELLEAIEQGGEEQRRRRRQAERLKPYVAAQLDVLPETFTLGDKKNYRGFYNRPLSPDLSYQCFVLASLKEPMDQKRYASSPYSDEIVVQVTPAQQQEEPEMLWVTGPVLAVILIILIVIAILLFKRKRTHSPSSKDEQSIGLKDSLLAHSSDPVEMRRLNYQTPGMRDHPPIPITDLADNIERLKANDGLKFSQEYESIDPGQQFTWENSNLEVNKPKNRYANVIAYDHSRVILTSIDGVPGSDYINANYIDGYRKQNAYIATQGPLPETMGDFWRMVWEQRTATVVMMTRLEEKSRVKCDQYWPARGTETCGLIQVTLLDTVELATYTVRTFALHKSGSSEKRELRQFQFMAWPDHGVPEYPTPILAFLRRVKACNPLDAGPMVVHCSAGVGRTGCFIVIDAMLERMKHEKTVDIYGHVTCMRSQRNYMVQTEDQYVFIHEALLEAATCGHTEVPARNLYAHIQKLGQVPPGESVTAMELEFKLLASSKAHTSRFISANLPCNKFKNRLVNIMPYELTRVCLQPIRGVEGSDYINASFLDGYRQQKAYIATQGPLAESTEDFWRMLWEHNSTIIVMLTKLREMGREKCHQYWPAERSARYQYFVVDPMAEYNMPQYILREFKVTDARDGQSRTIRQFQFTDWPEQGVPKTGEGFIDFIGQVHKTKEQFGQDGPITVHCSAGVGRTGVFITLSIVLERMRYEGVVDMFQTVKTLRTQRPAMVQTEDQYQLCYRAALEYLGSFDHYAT

IC50 [1]: Not Active
SMILES: Cc1c(C2=CC(=O)C(=O)c3ccccc32)c2ccccc2n1C

IC50 [2]: 940 nM
SMILES: COC(=O)CCC1=C(n2ccc3ccccc32)c2ccc(CCC(=O)OC)cc2C(=O)C1=O

IC50 ([3]; read-out: IC50): 10100 nM
SMILES: CC(C)C1=CC(=O)C(=O)c2ccccc21

IC50 ([3]; read-out: IC50): 2690 nM
SMILES: CCCCCOC1=C(c2ccccc2)c2ccccc2C(=O)C1=O

IC50 ([3]; read-out: IC50): 3000 nM
SMILES: O=C1C=C(c2c[nH]c3ccc(C(=O)O)cc23)c2ccccc2C1=O

IC50 [4]: 840 nM | IC50 [5]: 9520 nM | IC50 [6]: 8370 nM | IC50 ([3]; read-out: IC50): 860 nM | IC50 [7]: 21100 nM
SMILES: O=C1C=C(c2ccccc2)c2ccccc2C1=O

IC50 ([3]; read-out: IC50): 2150 nM
SMILES: O=C1C=C(c2cccc3ccccc23)c2ccccc2C1=O

IC50 [2]: 1010 nM
SMILES: CCOC(=O)c1ccc(CCC2=C(c3ccccc3)c3ccccc3C(=O)C2=O)cc1

IC50 ([3]; read-out: IC50): 2250 nM
SMILES: O=C(Nc1ccc2c(c1)C(=O)C(=O)C=C2c1ccccc1)OCc1ccccc1

IC50 [3]: Not Active
SMILES: O=C1C=C(N2CCCC2)c2ccccc2C1=O

IC50 [4]: 1650 nM | IC50 [5]: 2130 nM | IC50 ([3]; read-out: IC50): 1540 nM | IC50 [7]: 12000 nM
SMILES: COC(=O)c1ccc(C2=CC(=O)C(=O)c3ccccc32)cc1

IC50 ([3]; read-out: IC50): 1070 nM
SMILES: CCOC(=O)COc1ccc(C2=CC(=O)C(=O)c3ccccc32)cc1

IC50 ([3]; read-out: IC50): 650 nM
SMILES: CCOC(=O)Nc1cccc2c1C(=O)C(=O)C=C2c1ccccc1

IC50 ([3]; read-out: IC50): 500 nM
SMILES: O=C1C=C(c2cc(F)ccc2F)c2ccccc2C1=O

IC50 [4]: 3270 nM | IC50 [5]: 3000 nM | IC50 [8]: 8990 nM | IC50 [6]: 8060 nM | IC50 ([3]; read-out: IC50): 320 nM | IC50 [7]: 17900 nM
SMILES: O=C1C=C(C2CCCCC2)c2ccccc2C1=O

IC50 ([3]; read-out: IC50): 34900 nM
SMILES: CN(C1=CC(=O)C(=O)c2ccccc21)c1ccccc1

IC50 [2]: 270 nM
SMILES: CCOC(=O)CCC1=C(n2ccc3ccccc32)c2ccccc2C(=O)C1=O

IC50 ([3]; read-out: IC50): 920 nM
SMILES: CCCCCOc1ccc2c(c1)C(=O)C(=O)C=C2c1ccccc1

IC50 ([3]; read-out: IC50): 1340 nM
SMILES: O=C(Nc1cccc2c1C(=O)C(=O)C=C2c1ccccc1)OCc1ccccc1

IC50 [1]: Not Active
SMILES: CCCCCCCCCCC1=CC(=O)C(=O)c2ccccc21

IC50 ([3]; read-out: IC50): 2150 nM
SMILES: CCOC(=O)COc1ccccc1C1=CC(=O)C(=O)c2ccccc21

IC50 ([3]; read-out: IC50): 4560 nM
SMILES: O=C1C=C(c2c[nH]c3cc(C(=O)O)ccc23)c2ccccc2C1=O

IC50 ([3]; read-out: IC50): 5290 nM
SMILES: O=C1C=C(S(=O)(=O)O)c2ccccc2C1=O

IC50 [1]: Not Active
SMILES: O=C1C=C(c2c(-c3ccccc3)[nH]c3ccccc23)c2ccccc2C1=O

IC50 [1]: Not Active
SMILES: CCCCCOc1ccc2c(c1)C(c1ccccc1)=CC(=O)C2=O

IC50 [2]: 610 nM
SMILES: CCN(CC)C(=O)CCC1=C(c2ccccc2)c2ccccc2C(=O)C1=O
